In brackets after ≈: the same amount, converted by molar mass.
Assays:
[1] = test system: Artemia salina; assay: (§1) Toxicity in brine shrimp; type: organism-based; settings: in vivo
[2] = test system: A549; assay: Cytotoxicity against human A549 cells after 7 days by MTT assay; type: functional; settings: A549, 168 h, read-out: ED50 (the source's name)
How it was run: (§2)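 Standard 7-day MTT cytotoxicity assay on human tumour lines: A-549 (lung carcinoma), MCF-7 (breast carcinoma), HT-29 (colon adenocarcinoma), A-498 (kidney carcinoma), PC-3 (prostate adenocarcinoma), PACA-2 (pancreatic carcinoma). Adriamycin was run as the positive control standard.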

[3] = test system: MCF7; assay: Cytotoxicity against human MCF7 cells after 7 days by MTT assay; type: functional; how it was run: as §2
[4] = test system: HT-29; assay: Cytotoxicity against human HT29 cells after 7 days by MTT assay; type: functional; settings: for EC50: Homo sapiens, HT-29, 168 h, read-out: ED50 (the source's name); how it was run: as §2
[5] = test system: A498; assay: Cytotoxicity against human A498 cells after 7 days by MTT assay; type: functional; settings: for EC50: Homo sapiens, A498, 168 h, read-out: ED50 (the source's name); how it was run: as §2
[6] = test system: PC-3; assay: Cytotoxicity against human PC-3 cells after 7 days by MTT assay; type: functional; settings: for EC50: Homo sapiens, PC-3, 168 h, read-out: ED50 (the source's name); how it was run: as §2
[7] = test system: MIA PaCa-2; assay: Cytotoxicity against human PACA2 cells after 7 days by MTT assay; type: functional; settings: for EC50: Homo sapiens, MIA PaCa-2, 168 h, read-out: ED50 (the source's name); how it was run: as §2
[8] = as §1; type: organism-based; settings: artemia salina, in vivo

Row | SMILES | LC50 [1] | EC50 [2] | ED50 [3] | ED50 [4] | ED50 [5] | ED50 [6] | ED50 [7] | LC50 [8] | EC50 [4] | EC50 [5] | EC50 [6] | EC50 [7] | EC50 ([3]; Homo sapiens, MCF7, 168 h, read-out: ED50 (the source's name))
1 | CCCCCCC[C@H](O)CC[C@H](O)[C@H]1CC[C@H]([C@H]2CC[C@H]([C@H](O)CCCCCCCCCC[C@@H](O)CC3=C[C@H](C)OC3=O)O2)O1 | 4.3 ×10⁻² ug/ml | 0.0021 µg/mL (≈ 0.00329 µM) | 7.8 ×10⁻⁴ ug/ml | 1.8 ×10⁻⁵ ug/ml | 3.1 ×10⁻⁸ ug/ml | <1 ×10⁻⁹ ug/ml | <1 ×10⁻⁹ ug/ml |  |  |  |  |  | 
2 | CCCCCCCCCC[C@H](O)C[C@@H](O)[C@H]1CC[C@H]([C@H](O)CCC(=O)CCC[C@H](O)CCCCCC2=C[C@H](C)OC2=O)O1 [ANNOGLAXIN] |  | 1.1 µg/mL (≈ 1.8 µM) | 4.3 ×10⁻⁴ ug/ml |  |  |  |  | 0.29 µg/mL (≈ 0.475 µM) | 0.18 µg/mL (≈ 0.295 µM) | 1.8 µg/mL (≈ 2.95 µM) | 0.87 µg/mL (≈ 1.42 µM) | 1.6 µg/mL (≈ 2.62 µM) | 
3 | COc1cccc2c1C(=O)c1c(O)c3c(c(O)c1C2=O)C[C@@](O)(C(=O)CO)C[C@@H]3O[C@H]1C[C@H](N)[C@H](O)[C@H](C)O1 [DOXORUBICIN] |  | 0.0013 µg/mL (≈ 0.00239 µM) |  |  |  |  |  |  | 0.01 µg/mL (≈ 0.0184 µM) | 0.0019 µg/mL (≈ 0.0035 µM) | 0.02 µg/mL (≈ 0.0368 µM) | 0.0043 µg/mL (≈ 0.00791 µM) | 0.09 µg/mL (≈ 0.166 µM)
